Source: ChEMBL document CHEMBL1138117, “Hybrid antibacterials. DNA polymerase-topoisomerase inhibitors” (J Med Chem, 2006)
Converted amounts (≈) assume the structure as drawn.

Assays:
[1] = system: DNA gyrase (Bacillus subtilis); assay: Inhibition of Bacillus subtilis gyrase activity
Mus musculus [2] = assay: Effect on survival of mice infected with Enterococcus faecalis 29212 at 50 mg/kg, 15 min post injection; assay type: functional, Swiss Webster
Method in brief: (§1)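 Male Swiss-Webster mice were infected ip with the organism grown in brain-heart infusion broth at 37 °C to log phase and washed. It was given in 0.5 mL broth with 5% mucin; CFU were estimated from OD600. Groups of 5 or 10 received iv tail-vein doses in DCP vehicle at 5 mL/kg. Survivors were counted at 72 h.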

Mus musculus [3] = assay: Effect on survival of mice infected with methicillin resistant Staphylococcus aureus 1094 at 75 mg/kg twice at 15 and 135 min post injection; assay type: functional, Swiss Webster
Method in brief: (§2)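 Male Swiss-Webster mice were infected ip with 1×10⁷ CFU of log-phase MRSA 1094, grown in brain-heart infusion broth and given in 0.5 mL broth with 5% mucin. Doses in DCP vehicle were given iv by tail vein at 5 mL/kg. Survivors per treated group were counted at 72 h post-infection.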

Mus musculus [4] = assay: Effect on survival of mice after ip infection with Vancomycin resistant Enterococcus faecium VRE 700802 at 75 mg/kg twice at 15 and 195 min post injection; assay type: functional, Swiss Webster; conditions: route intraperitoneal
Method in brief: as §1

Mus musculus [5] = assay: Effect on survival of mice infected with Enterococcus faecalis 29212 at 25 mg/kg, 15 min post injection; assay type: functional, Swiss Webster
Method in brief: as §1

Enterococcus faecium [6] = assay: Antibacterial activity against Vancomycin resistant Enterococcus faecium VRE 700802; assay type: functional
Mus musculus [7] = assay: Effect on survival of mice infected with methicillin resistant Staphylococcus aureus 1094 at 25 mg/kg twice at 15 and 135 min post injection; assay type: functional, Swiss Webster
Method in brief: as §2

Mus musculus [8] = assay: Effect on survival of mice after ip infection with Vancomycin resistant Enterococcus faecium VRE 700802 at 50 mg/kg twice at 15 and 135 min post injection; assay type: functional, Swiss Webster
Method in brief: as §1

Escherichia coli = assay: Antibacterial activity against Escherichia coli J53; assay type: functional
Enterococcus faecium [9] = assay: Antibacterial activity against Enterococcus faecium 19434; assay type: functional
Mus musculus [10] = assay: Effect on survival of mice after ip infection with Vancomycin resistant Enterococcus faecium VRE 700802 at 50 mg/kg twice at 15 and 195 min post injection; assay type: functional, Swiss Webster; conditions: route intraperitoneal
Staphylococcus aureus = assay: Antibacterial activity against methicillin resistant Staphylococcus aureus MRSA 1094; assay type: functional
Mus musculus [11] = assay: Effect on survival of mice after ip infection with Vancomycin resistant Enterococcus faecium VRE 700802 at 75 mg/kg twice at 15 and 135 min post injection; assay type: functional, Swiss Webster; conditions: route intraperitoneal
Mus musculus [12] = assay: Effect on survival of mice infected with Enterococcus faecalis 29212 at 75 mg/kg, 15 min post injection; assay type: functional, Swiss Webster
Method in brief: as §1

Enterococcus faecalis = assay: Antibacterial activity against Enterococcus faecalis 29212; assay type: functional
Mus musculus [13] = assay: Effect on survival of mice after ip infection with Staphylococcus aureus Smith; assay type: functional
Method in brief: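 Male Swiss-Webster mice (20–24 g) were given 10⁸ CFU of log-phase S. aureus Smith ip, grown in LB at 37 °C and washed in cold broth. A single iv tail-vein dose was given in DCP vehicle (10% DMA, 10% Cremophor EL in PBS, pH 9.5; 5 mL/kg) 15 min post-infection. Survival was scored at 72 h and ED50 derived.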

Mus musculus [14] = assay: Effect on survival of mice infected with methicillin resistant Staphylococcus aureus 1094 at 50 mg/kg twice at 15 and 135 min post injection; assay type: functional, Swiss Webster
Method in brief: as §2

Mus musculus [15] = assay: Effect on survival of mice infected with Enterococcus faecalis 29212 at 50 mg/kg twice at 15 and 135 min post injection; assay type: functional, Swiss Webster
Method in brief: as §1

Mus musculus [16] = assay: Effect on survival of mice after ip infection with Vancomycin resistant Enterococcus faecium VRE 700802 at 100 mg/kg, 15 min post injection; assay type: functional, Swiss Webster; conditions: route intraperitoneal
Method in brief: as §1

Mus musculus [17] = assay: Effect on survival of mice infected with Enterococcus faecalis 29212 at 25 mg/kg twice at 15 and 135 min post injection; assay type: functional, Swiss Webster
Method in brief: as §1

CCc1cc(Nc2cc(=O)n(CCCCN3CCN(c4c(F)cc5c(=O)c(C(=O)O)cn(C6CC6)c5c4F)CC3C)c(=O)[nH]2)ccc1C (stereo not given)
IC50 [1]: 21.7 µg/mL (≈ 32.7 µM)
Activity (Mus musculus [2]): 40%
Activity (Mus musculus [3]): 55%
Activity (Mus musculus [4]): 45%
Activity (Mus musculus [5]): 13%
MIC (Enterococcus faecium [6]): 0.625 µg/mL (≈ 0.943 µM)
Activity (Mus musculus [7]): 5%
Activity (Mus musculus [8]): 10%
MIC (Escherichia coli): 5 µg/mL (≈ 7.54 µM)
MIC (Enterococcus faecium [9]): 1.25 µg/mL (≈ 1.89 µM)
Activity (Mus musculus [10]): 0%
MIC (Staphylococcus aureus): 1.25 µg/mL (≈ 1.89 µM)
Activity (Mus musculus [11]): 0%
Activity (Mus musculus [12]): 80%
MIC (Enterococcus faecalis): 1.25 µg/mL (≈ 1.89 µM)
ED50 (Mus musculus [13]): 15 mg/kg
Activity (Mus musculus [14]): 0%
Activity (Mus musculus [15]): 80%
Activity (Mus musculus [16]): 10%
Activity (Mus musculus [17]): 40%
